Compound activity from PubChem.
IMP-1 inh-1 = inhibitors of Pseudomonas aeruginosa IMP-1 metallo-beta-lactamase; 290,000 tested, 0.45% active; AID 1556; purified IMP-1, nitrocefin hydrolysis, epi-absorbance fluorescence; inhibition, % at 5.6 µM;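 active = inhibition above the mean plus 3 SD of all compounds in the same screening run, cut at about 4.5% in these data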;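 note: 0% = IMP-1 with DMSO and 100% = DMSO wells lacking enzyme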
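System: purified IMP-1 / Input: IMP-1 dispensed at 0.2 nM / Medium: 50 mM HEPES pH 7.1, 50 µM ZnSO4, 0.05% Brij 35 / Timing: 15 min enzyme–compound preincubation, then 25 min nitrocefin reaction, 25 °C / Technique: plate fluorescence quenching by hydrolysis product, ex 480/em 530 nm / Repeats: singlicate testing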
NS3 helicase inh = HCV NS3 helicase inhibition; NS3 helicase DNA unwinding, Cy5 molecular beacon fluorescence; inhibition, % at 10.9 µM; 290,000 tested, 0.56% active;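 active = inhibition above the mean of all tested compounds plus 3 SD, set per campaign, cut at about 35% in these data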;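 note: 0% = DMSO wells and 100% = thioflavine S control wells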
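Measured by: Cy5 fluorescence, 0 and 60 min reads / Assay system: NS3 helicase fragment of HCV / Control set: low DMSO, high thioflavine S at 110 µM / Times: 1 h reaction at 25 °C, ATP-initiated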
SUMO HTRF inh = blocks human SUMOylation mediated by UBC9; P63279; HTRF SUMOylation assay, SAE1/SAE2 + UBC9, in vitro; inhibition, % at 35 µM; 290,000 tested, 0.36% active; AID 2006; in the data active = inhibition above about 50%, passing the limit was not always enough
Target sequence (P63279 whole entry, looked up): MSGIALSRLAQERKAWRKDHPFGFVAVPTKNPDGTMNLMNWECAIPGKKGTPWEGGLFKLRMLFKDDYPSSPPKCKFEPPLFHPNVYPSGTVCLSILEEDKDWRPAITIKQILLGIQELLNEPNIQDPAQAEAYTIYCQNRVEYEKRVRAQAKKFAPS
VIM-2 inhibitor = inhibitors of Pseudomonas aeruginosa VIM-2 metallo-beta-lactamase; purified VIM-2, nitrocefin hydrolysis, epi-absorbance fluorescence; inhibition, % at 5.6 µM; 290,000 tested, 0.89% active; AID 1527;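 active = inhibition above the mean of all tested compounds plus 3 SD, cutoff set per screening run, cut at about 7.5% in these data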;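 note: red hydrolysis product quenches plate fluorescence so inhibitors raise well fluorescence; 0% = enzyme with DMSO and 100% = DMSO without enzyme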
FID counter = counter-screen for HCV NS3 helicase inhibitors: DNA intercalator displacement | 290,000 tested, 0.17% active | inhibition, % at 7.9 µM | DNA fluorescent intercalator displacement, fluorescence | AID 1845; in the data active = inhibition above about 37%;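 note: 0% = vehicle and 100% = reference compound; higher means more ethidium bromide displaced from hairpin DNA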
IMP-1 inh-2 = selectivity counter-screen for VIM-2 inhibitors: IMP-1 metallo-beta-lactamase inhibitors | shares compounds with VIM-2 inhibitor | purified IMP-1, nitrocefin hydrolysis, epi-absorbance fluorescence | inhibition, % at 5.6 µM | 1,300 tested, under 10 active | AID 1856; call rule not given here;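 note: 0% = enzyme with vehicle and 100% = vehicle without enzyme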
VIM-2 FRET ctr = VIM-2 FRET inhibition, artifact counter-screen; shares compounds with VIM-2 inhibitor; purified VIM-2, CCF2 FRET substrate hydrolysis; inhibition, % at 5.6 µM; 1,300 tested, 23% active;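 active = inhibition above the mean of all tested compounds plus 3 SD, cut at about 19% in these data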;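 note: 0% = VIM-2 plus DMSO and 100% = no enzyme wells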
TEM-1 inh = TEM-1 inhibition, counter-screen for VIM-2 inhibitors | shares compounds with VIM-2 inhibitor | Purified TEM-1, nitrocefin hydrolysis, epi-absorbance fluorescence | 1,300 tested, 3% active | AID 1866 | inhibition, % at 5.6 µM;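 active = inhibition above that campaign's mean inhibition plus 3 SD, cut at about 0.46% in these data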;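 note: 0% = TEM-1 with DMSO and 100% = TEM-1 with 100 µM potassium clavulanate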
Target sequence (P62593 whole entry, looked up): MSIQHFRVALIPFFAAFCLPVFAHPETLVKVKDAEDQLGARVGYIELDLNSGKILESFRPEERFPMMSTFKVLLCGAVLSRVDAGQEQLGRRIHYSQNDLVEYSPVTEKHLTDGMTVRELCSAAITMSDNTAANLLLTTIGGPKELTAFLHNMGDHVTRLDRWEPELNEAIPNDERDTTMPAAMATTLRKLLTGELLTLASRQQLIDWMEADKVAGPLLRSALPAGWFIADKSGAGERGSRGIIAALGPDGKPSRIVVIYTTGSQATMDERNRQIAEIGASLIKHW
VIM-2 confirm 2 = confirmation of P. aeruginosa VIM-2 metallo-beta-lactamase inhibitors | shares compounds with VIM-2 inhibitor | purified VIM-2, nitrocefin hydrolysis, epi-absorbance | inhibition, % at 5.6 µM | 1,300 tested, 96% active;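 active = inhibition of the VIM-2 beta-lactamase enzyme above about 11% from the earlier first-round screen, limit read from the data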;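 note: 0% = VIM-2 with DMSO and 100% = buffer wells without enzyme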
* hit, by the source's call; · = not tested or not shown. In the library only some 2.1% were active in any assay of this set; here they are far more common.

SMILES	IMP-1 inh-1	NS3 helicase inh	SUMO HTRF inh	VIM-2 inhibitor	FID counter	IMP-1 inh-2	VIM-2 FRET ctr	TEM-1 inh	VIM-2 confirm 2
O=S(=O)(c1ccccc1)n1c(C(O)c2ccccn2)cc2ccccc21 (stereo not given)	-5	-12	1	1	-17	·	·	·	·
CCn1c(CN2CCN(C(c3ccccc3)c3ccccc3)CC2)nc2c1c(=O)n(C)c(=O)n2C	1	-13	-14	0	-44	·	·	·	·
CCN(CC)S(=O)(=O)c1ccc(C2=NOC3(C2)N(C)c2ccccc2C3(C)C)cc1 (stereo not given)	-3	-9	-11	-3	-4	·	·	·	·
Cn1c(=O)[nH]c(=O)c2c1nc(NCCCn1ccnc1)n2Cc1ccccc1	-3	6	10	1	-1	·	·	·	·
Cc1c(C)c2cc(Cl)c(OCC(=O)NCCCn3ccnc3)cc2oc1=O	-1	-3	19	28*	6	-3	-11	-3	38*
CC(=O)OC1COC(n2c(O)c(N=NC(N)=S)c3ccccc32)C(OC(C)=O)C1OC(C)=O (stereo not given)	-2	-5	-8	-3	-22	·	·	·	·
Oc1c(Br)cc(/C=N/n2c(-c3ccccc3)n[nH]c2=S)cc1Br	-5	25	10	27*	-9	-2	50*	-7	39*
N#CC1=C(S)N(c2ccccc2)C(c2ccc(-c3cc(Cl)ccc3Cl)o2)NC1=O (stereo not given)	0	8	15	-3	-27	·	·	·	·
Cc1cc(=O)oc2c(C)c(OCC(=O)NCCCn3ccnc3)ccc12	-3	3	7	19*	10	-3	-6	-8	35*
CCc1nnc(NS(=O)(=O)c2ccc(NC(=O)c3cccc(OC)c3)cc2)s1	0	0	4	0	-47	·	·	·	·
COc1ccc(OC)c(/C=N/NC(=O)CC2C(=O)NN=C2C)c1 (stereo not given)	-1	-11	32	29*	-1	-3	63*	-5	46*
O=C(N/C(=C\c1ccc([N+](=O)[O-])cc1)C(=O)N1CCCCC1)c1ccccc1Br	0	6	-12	-1	-16	·	·	·	·
O=C(O)C(C(=O)O)=C1C2CC3CC(C2)CC1C3	-3	1	-1	39*	3	-1	64*	-3	48*
COc1ccc(/C=C2/SC(=S)N(CCCC(=O)N3CCN(C)CC3)C2=O)cc1	1	-45	11	17*	19	-2	4	-6	31*
CC(=O)NCc1nnc2c3ccccc3c(-c3ccccc3)nn12	-2	-5	12	22*	-9	-3	-1	-4	33*
CCc1ccc2c(CN(C)Cc3ccc(OC(F)F)c(OC)c3)cc(=O)oc2c1	-1	-15	4	0	-26	·	·	·	·
CCN(CC)CCNC(=O)c1cc2c(=O)n(C)c3ccccc3c2s1	-2	19	22	18*	9	-2	8	-6	26*
C#CC[N+](C)(C)CCN1C(=O)C2C(c3ccccc3)C=CC(c3ccccc3)C2C1=O (stereo not given)	-1	-33	2	-2	19	·	·	·	·
Cc1nn2c(N3CCN(C)CC3)c3c(nc2c1-c1ccccc1)CCCC3	1	-23	19	26*	10	-2	-4	-5	55*
Oc1ccc(/C=N/n2c(-c3ccccc3)n[nH]c2=S)cc1Br	-4	-1	6	8	-12	·	·	·	·
COc1ccccc1C(=O)NC(C)c1ccc(-n2ccnc2)cc1 (stereo not given)	-6	9	2	1	-11	·	·	·	·
C=CCc1cc(OC)ccc1OCCCCn1cncn1	1	0	4	0	-2	·	·	·	·
CC(Oc1cc2oc(=O)c3c(c2cc1Cl)CCC3)C(=O)NCc1ccncc1 (stereo not given)	0	4	-19	16*	-23	-2	4	-6	22*
